Compound activity as filed in PubChem BioAssay.
Most compounds without a hit are left out; they make up all but 1.9% or so of the library.
MC4R ag barr: human MC4R agonism via beta-arrestin; P32245; U2OS MC4R beta-arrestin complementation, luminescence; percent of melanotan II response, DMSO zero; activation, % at 8.9 µM; actives 0.98% (n = 360,000); AID 540308;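 active = activation above a per-plate cutoff, the mean activation of sample wells on that plate plus 3 SD, cut at about 8% in these data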
NTR1 ag: activates human neurotensin receptor 1; activation, % at 20 µM; actives 0.17% (n = 330,000); NTR1-U2OS beta-arrestin-GFP spot imaging, agonist mode; AID 493036;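 active = activation at or above 40% of the spot to cytoplasm intensity ratio, with at least 20 cells analyzed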
TLR4-MyD88 BLA: inhibitors of human TLR4-MyD88 binding | O00206+Q99836 | inhibition, % at 8.4 µM | HeLa CL3-4 TLR4/MyD88 BLA complementation, FRET ratio | actives 0.18% (n = 200,000); in the data active = inhibition above about 25%
MC4R antagonist: blocks human MC4R cAMP signaling; P32245; actives 0.48% (n = 360,000); inhibition, % at 6.5 µM; MC4R-expressing cells, MTII-stimulated cAMP, LANCE TR-FRET;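 active = inhibition above its plate's cutoff, the mean of tested wells on that plate plus 3 SD, cut at about 29% in these data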
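Material – human MC4R-expressing U2OS cells · Repeats – no replicates · Detection – TR-FRET with Eu-cAMP and labeled anti-cAMP, 671 nm · Times – compound 30 min, challenge 1 h, detection 1 h · Compound – single nominal compound dose of 6.5 µM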
NOD2-RIPK2 inh: NOD2-RIPK2 protein interaction inhibition; CHO BLA complementation NOD2-RIPK2, CCF4 ratio; actives 0.38% (n = 360,000); AID 624267; inhibition, % at 4.98 µM; in the data active = inhibition above about 21%
Target sequence (O43353 whole entry, looked up): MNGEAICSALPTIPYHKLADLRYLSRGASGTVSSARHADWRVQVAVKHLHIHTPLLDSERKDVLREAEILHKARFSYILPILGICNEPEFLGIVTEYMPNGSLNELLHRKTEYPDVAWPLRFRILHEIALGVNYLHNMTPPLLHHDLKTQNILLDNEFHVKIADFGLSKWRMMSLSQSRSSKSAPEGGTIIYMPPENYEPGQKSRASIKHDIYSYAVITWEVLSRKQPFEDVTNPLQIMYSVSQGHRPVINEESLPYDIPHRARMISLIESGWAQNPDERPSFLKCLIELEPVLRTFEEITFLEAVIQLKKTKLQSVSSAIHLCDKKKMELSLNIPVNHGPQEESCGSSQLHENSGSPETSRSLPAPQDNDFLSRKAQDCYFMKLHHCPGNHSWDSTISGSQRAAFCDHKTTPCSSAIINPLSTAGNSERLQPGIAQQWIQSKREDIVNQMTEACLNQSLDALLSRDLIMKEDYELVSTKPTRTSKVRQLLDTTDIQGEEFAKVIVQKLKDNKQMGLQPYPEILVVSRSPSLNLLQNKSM
TLR9-MyD88 block: TLR9-MyD88 interaction inhibition. Q9NR96+Q99836. actives 0.21% (n = 340,000). AID 504734. inhibition, % at 4.98 µM. CHO BLA complementation TLR9-MyD88, CCF4 FRET ratio;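 active = inhibition above the mean over all tested compounds plus 3 SD, cut at about 21% in these data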
NTR1 ag confirm: confirmation of agonists of human NTR1; actives 38% (n = 480); activation, % at 20 µM; NTR1-U2OS beta-arrestin-GFP translocation imaging; shares compounds with NTR1 ag; AID 504550;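 active = mean activation at 20 µM of at least 40%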
Of the large screens only hits and unclear results are named; the others gave an inactive call (follow-up assays come after a bar, where shown).

O=C(Oc1ccc(Br)cc1C(=O)/C=C/c1ccccc1F)c1ccco1	NTR1 ag 55 | NTR1 ag confirm 40
COc1ccc(Cl)cc1NC(=O)CCNC(=O)Cn1ccc2ccccc2c1=O	none (no result: TLR4-MyD88 BLA)
O=C(NCc1ccco1)C(c1ccccc1)N(C(=O)Cc1cccs1)c1ccccc1 (stereo not drawn)	none
COC(=O)c1sccc1NC(=O)c1ccc(C)s1	none
CCCCCc1cc(=O)oc2c(C(CCN3CCCCC3)c3ccc(OC)cc3)c(OC)cc(OC)c12 (stereo not drawn)	NTR1 ag 48 (no result: TLR4-MyD88 BLA) | NTR1 ag confirm 61
CCOc1ccc(C(=O)Nc2nnc(NC(=S)Nc3ccccc3)s2)cc1	NTR1 ag 61 | NTR1 ag confirm 46
Cn1cc(Br)c(-c2cccc(NC(=O)CCCC(=O)O)c2)n1	none (no result: TLR4-MyD88 BLA)
Cc1ccc(S(=O)(=O)Nc2cccc3c2O[C@H](CN(C)Cc2ccccc2)[C@@H](C)CN([C@H](C)CO)C3=O)cc1	none (no result: TLR4-MyD88 BLA)
N#Cc1ccsc1NC(=O)c1cccc([N+](=O)[O-])c1	none
O=C(/C=C/c1cccc(Cl)c1)c1nc2ccccc2[nH]1	NTR1 ag 42 | NTR1 ag confirm 72
COC(=O)COc1ccc(S(=O)(=O)N2CCCCCC2)cc1	none
CCOC(=O)c1c(NC(C)=O)sc2c(OCC(O)CN(CC)CC)c(Br)ccc12 (stereo not drawn)	NTR1 ag 53 | NTR1 ag confirm 47
CS(=O)(=O)c1ccc(Cl)c(NC(=O)CNC(=O)c2ccc3c(c2)OCO3)c1	none (no result: TLR4-MyD88 BLA)
COC(=O)NC1CC2C=CC1C1C=CC21 (stereo not drawn)	none (no result: NTR1 ag, TLR4-MyD88 BLA)
COc1ccc(-n2nc(C(=O)NCC(=O)NCCCN3CCOCC3)c3ccccc3c2=O)c(OC)c1	none (no result: TLR4-MyD88 BLA)
COc1ccccc1CNC(=O)CN1C(=O)NC(C)(c2ccc(C)cc2)C1=O (stereo not drawn)	NTR1 ag 47 (no result: TLR4-MyD88 BLA) | NTR1 ag confirm inactive
Cc1ccc(C(=O)Nc2nnc(NC(=S)Nc3ccccc3)s2)cc1	NTR1 ag 73 | NTR1 ag confirm 58
CC(C)S(=O)(=O)c1csc(NC(=O)Nc2cccc([N+](=O)[O-])c2)c1Cl	NTR1 ag 50 (no result: TLR4-MyD88 BLA) | NTR1 ag confirm inactive
CCOC(=O)[C@]12CCCC=C1N(Cc1cccc3ccccc13)C(=O)[C@H](CC(=O)NCc1ccc(OC)c(OC)c1)C2	none (no result: MC4R ag barr, NTR1 ag, TLR4-MyD88 BLA, MC4R antagonist, TLR9-MyD88 block)
CN(O)/C=C1\C(=O)Nc2ccccc21	none
Nc1nc(NCc2ccccc2Cl)n(-c2ccccc2)n1	none (no result: TLR4-MyD88 BLA)
CC(C)Cn1c(O)c(/C=C2\C=NN=C2c2ccccc2)sc1=S	NTR1 ag 59 | NTR1 ag confirm 61
O=C(Cc1ccc(Cl)cc1)NC(=S)Nc1ccccc1N1CCOCC1	NTR1 ag 45 | NTR1 ag confirm inactive
CCN1C(=O)S/C(=C\c2ccc(N3CCOCC3)cc2C)C1=O	none
CC(C)N1C(=O)S/C(=C\c2ccc(-c3ccc(Cl)c(C(=O)O)c3)o2)C1=O	none (no result: TLR4-MyD88 BLA)
COC(=O)c1cc(=O)n(Cc2cccs2)c(=Nc2ccc(F)cc2)s1	NTR1 ag 42 | NTR1 ag confirm inactive
C(=C\c1nc(N2CCCCCC2)c2ccccc2n1)/c1ccccc1	NTR1 ag 42 | NTR1 ag confirm inactive
Cc1ccccc1-n1c(=O)[nH]c(=O)c2c(N)c(C(=O)c3ccc(Cl)cc3)sc21	NTR1 ag 40 | NTR1 ag confirm inactive
CCCCCc1cc(=O)oc2c(C(CCN3CCCC3)c3ccc(N(C)C)cc3)c(OC)cc(OC)c12 (stereo not drawn)	NTR1 ag 53 (no result: TLR4-MyD88 BLA) | NTR1 ag confirm inactive
CC(C)C[C@H]1CNC(=S)N1C[C@H]1CCCN1C[C@H](CC(C)C)N1C[C@H](Cc2ccc(O)cc2)N(CC2CCCCC2)C1=S	none (no result: MC4R ag barr, NTR1 ag, TLR4-MyD88 BLA, MC4R antagonist, TLR9-MyD88 block)
COC(=O)c1cc(=O)n(-c2ccc(F)cc2)c(=Nc2ccc(F)cc2)s1	NTR1 ag 50 | NTR1 ag confirm 52
CSc1nnc(NC(=O)C23CC4CC(CC(C4)C2)C3)s1	NTR1 ag 52 (no result: TLR4-MyD88 BLA) | NTR1 ag confirm 53
O=C(CSc1nnc(COc2ccc(Cl)cc2)o1)Nc1nccs1	none (no result: NTR1 ag, TLR4-MyD88 BLA)
